ChEMBL document CHEMBL1151204, “Hypoglycemic effect and antioxidant potential of kaempferol-3,7-O-(alpha)-dirhamnoside from Bauhinia forficata leaves” (J Nat Prod, 2004)
The source made the active and inactive calls. The calls are words filed in the database; no cut-off is given here.

Key:
[1] = test system: Rattus norvegicus; assay: Hypoglycemic activity in diabetic 16 hrs fasted Wistar rat assessed as reduction in alloxan-induced serum glucose level at 100 mg/kg, po after 3 hrs by glucose oxidase method; assay type: functional
Method in brief: (§1)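 Male Wistar rats, 160–190 g. Alloxan monohydrate 60 mg/kg i.v. in 0.9% NaCl given after an overnight fast. Rats with serum glucose 25–30.5 mmol/L at 72 h were fasted and randomized to diabetic, vehicle (0.5 mL 1% EtOH–H2O) or compound groups. Compound given by oral gavage. Retro-orbital serum glucose by glucose oxidase at 0, 1, 2 and 3 h. Mean ± SEM, n = 6 in duplicate, compared with 0 h.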

[2] = test system: Rattus norvegicus; assay: Hypoglycemic activity in 16 hrs fasted Wistar rat assessed as reduction in serum glucose level at 100 mg/kg, po measured after 90 mins of glucose challenge by oral glucose tolerance test; assay type: functional
Method in brief: (§2)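 Male Wistar rats, 160–190 g, fasted ≥16 h with water allowed. Oral gavage of glucose 4 g/kg alone or with compound 100 mg/kg. Controls: untreated rats and tolbutamide 100 mg/kg. Blood drawn from the retro-orbital plexus before and at 30, 60, 90 and 180 min after the load. Serum glucose by glucose oxidase; mean ± SEM, n = 3 in duplicate.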

[3] = test system: Rattus norvegicus; assay: Hypoglycemic activity in normal 16 hrs fasted Wistar rat assessed as reduction in serum glucose level at 100 mg/kg, po after 2 hrs by glucose oxidase method; assay type: functional
Method in brief: (§3)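 Male Wistar rats, 160–190 g, fasted ≥16 h with free water. Groups: control, vehicle (0.5 mL 1% EtOH–H2O) and compound by oral gavage. Retro-orbital blood drawn and centrifuged; serum glucose by glucose oxidase at 0, 1, 2 and 3 h. Mean ± SEM, n = 6 in duplicate, compared with the 0 h value.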

[4] = test system: Rattus norvegicus; assay: Hypoglycemic activity in diabetic 16 hrs fasted Wistar rat assessed as reduction in alloxan-induced serum glucose level at 50 mg/kg, po after 1 hr by glucose oxidase method; assay type: functional; method in brief: as §1
[5] = test system: Rattus norvegicus; assay: Hypoglycemic activity in normal 16 hrs fasted Wistar rat assessed as reduction in serum glucose level at 100 mg/kg, po after 3 hrs by glucose oxidase method; assay type: functional; method in brief: as §3
[6] = test system: Liver microsomes; assay: Antioxidant activity in Wistar rat liver microsomes assessed as inhibition of ascorbyl radical-induced lipid peroxidation by TBARS assay; assay type: functional, Microsome
Method in brief: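 Microsomes from male Wistar rat liver, isolated by differential centrifugation with calcium aggregation and stored at -70 °C; protein by Lowry, fixed at 2 mg/mL. Ascorbyl-radical peroxidation started with 25 µM FeSO4 plus 500 µM ascorbate. TBARS read with extinction coefficient 1.56 × 10^5 M-1 cm-1; IC50 derived; mean ± SEM, n = 3 in duplicate.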

[7] = test system: Rattus norvegicus; assay: Hypoglycemic activity in normal 16 hrs fasted Wistar rat assessed as reduction in serum glucose level at 50 mg/kg, po after 3 hrs by glucose oxidase method; assay type: functional; method in brief: as §3
[8] = test system: Rattus norvegicus; assay: Hypoglycemic activity in diabetic 16 hrs fasted Wistar rat assessed as reduction in alloxan-induced serum glucose level at 200 mg/kg, po after 3 hrs by glucose oxidase method; assay type: functional; method in brief: as §1
[9] = test system: Lung; assay: Antioxidant activity in Wistar rat lung assessed as maximal inhibition of myeloperoxidase at 400 uM
[10] = test system: Rattus norvegicus; assay: Hypoglycemic activity in normal 16 hrs fasted Wistar rat assessed as reduction in serum glucose level at 100 mg/kg, po after 1 hr by glucose oxidase method; assay type: functional; method in brief: as §3
[11] = test system: Rattus norvegicus; assay: Hypoglycemic activity in 16 hrs fasted Wistar rat assessed as reduction in serum glucose level at 100 mg/kg, po measured after 180 mins of glucose challenge by oral glucose tolerance test; assay type: functional; method in brief: as §2
[12] = test system: Rattus norvegicus; assay: Hypoglycemic activity in 16 hrs fasted Wistar rat assessed as reduction in serum glucose level at 100 mg/kg, po measured after 30 mins of glucose challenge by oral glucose tolerance test; assay type: functional; method in brief: as §2
[13] = test system: Lung; assay: Antioxidant activity in Wistar rat lung assessed as half maximal inhibition of myeloperoxidase; assay type: functional, tissue-based
Method in brief: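 Enzyme source: rat lung homogenised in ice-cold phosphate buffer. Activity was read as the slope of absorbance at 450 nm with o-dianisidine-2HCl and H2O2 and converted to units against a standard curve of commercial enzyme. Each concentration point was monitored kinetically, and the concentration giving half-maximal inhibition (K0.5) was taken from the inhibition curve.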

[14] = test system: Rattus norvegicus; assay: Hypoglycemic activity in normal 16 hrs fasted Wistar rat assessed as reduction in serum glucose level at 200 mg/kg, po after 3 hrs by glucose oxidase method; assay type: functional; method in brief: as §3
[15] = test system: Rattus norvegicus; assay: Hypoglycemic activity in 16 hrs fasted Wistar rat assessed as reduction in serum glucose level at 100 mg/kg, po measured after 60 mins of glucose challenge by oral glucose tolerance test; assay type: functional; method in brief: as §2
[16] = test system: Rattus norvegicus; assay: Hypoglycemic activity in diabetic 16 hrs fasted Wistar rat assessed as reduction in alloxan-induced serum glucose level at 100 mg/kg, po after 2 hrs by glucose oxidase method; assay type: functional; method in brief: as §1
[17] = test system: Rattus norvegicus; assay: Hypoglycemic activity in diabetic 16 hrs fasted Wistar rat assessed as reduction in alloxan-induced serum glucose level at 50 mg/kg, po after 3 hrs by glucose oxidase method; assay type: functional; method in brief: as §1
[18] = Antioxidant activity in asolectin liposome assessed as inhibition of ascorbyl radical-induced lipid peroxidation by TBARS assay; assay type: functional
Method in brief: (§4)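 Egg-yolk phosphatidylcholine or soybean asolectin bilayer liposomes made by cholate/deoxycholate solubilisation then dialysis; lipid 12.5 mg/mL. Ascorbyl-radical peroxidation started with 25 µM FeSO4 plus 500 µM ascorbate. TBARS read with extinction coefficient 1.56 × 10^5 M-1 cm-1; IC50 derived; mean ± SEM, n = 3 in duplicate.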

[19] = test system: Rattus norvegicus; assay: Hypoglycemic activity in normal 16 hrs fasted Wistar rat assessed as reduction in serum glucose level at 50 mg/kg, po after 1 hr by glucose oxidase method; assay type: functional; method in brief: as §3
[20] = test system: Rattus norvegicus; assay: Hypoglycemic activity in diabetic 16 hrs fasted Wistar rat assessed as reduction in alloxan-induced serum glucose level at 100 mg/kg, po after 1 hr by glucose oxidase method; assay type: functional; method in brief: as §1
[21] = Antioxidant activity in 1-alpha-phosphatidylcholine liposome assessed as inhibition of ascorbyl radical-induced lipid peroxidation by TBARS assay; assay type: functional; method in brief: as §4
[22] = test system: Rattus norvegicus; assay: Hypoglycemic activity in normal 16 hrs fasted Wistar rat assessed as reduction in serum glucose level at 200 mg/kg, po after 2 hrs by glucose oxidase method; assay type: functional; method in brief: as §3
[23] = test system: Radical scavenging activity; assay: Antioxidant activity assessed as DPPH radical scavenging activity; assay type: functional
Method in brief: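 DPPH in EtOH, 200 μM, in the medium; radical loss read as absorbance decrease at 515 nm.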

[24] = test system: Liver microsomes; assay: Antioxidant activity in Wistar rat liver microsomes assessed as inhibition of hydroxyl radical-induced lipid peroxidation by TBARS assay; assay type: functional, Microsome
Method in brief: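 Male Wistar rat liver microsomes, isolated by differential centrifugation with calcium aggregation and stored at -70 °C, at 2 mg protein/mL in 0.1 M KH2PO4 pH 7.4. Hydroxyl-radical peroxidation started with 25 µM FeCl2, 2.8 mM H2O2 and 100 µM sodium ascorbate. TBARS read with extinction coefficient 1.56 × 10^5 M-1 cm-1; IC50 derived; mean ± SEM, n = 3 in duplicate.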

[25] = test system: Rattus norvegicus; assay: Hypoglycemic activity in diabetic 16 hrs fasted Wistar rat assessed as reduction in alloxan-induced serum glucose level at 200 mg/kg, po after 1 hr by glucose oxidase method; assay type: functional; method in brief: as §1
[26] = test system: Rattus norvegicus; assay: Hypoglycemic activity in normal 16 hrs fasted Wistar rat assessed as reduction in serum glucose level at 50 mg/kg, po after 2 hrs by glucose oxidase method; assay type: functional; method in brief: as §3
[27] = test system: Rattus norvegicus; assay: Hypoglycemic activity in normal 16 hrs fasted Wistar rat assessed as reduction in serum glucose level at 200 mg/kg, po after 1 hr by glucose oxidase method; assay type: functional; method in brief: as §3
[28] = test system: Rattus norvegicus; assay: Hypoglycemic activity in diabetic 16 hrs fasted Wistar rat assessed as reduction in alloxan-induced serum glucose level at 200 mg/kg, po after 2 hrs by glucose oxidase method; assay type: functional; method in brief: as §1
[29] = test system: Rattus norvegicus; assay: Hypoglycemic activity in diabetic 16 hrs fasted Wistar rat assessed as reduction in alloxan-induced serum glucose level at 50 mg/kg, po after 2 hrs by glucose oxidase method; assay type: functional; method in brief: as §1

C[C@@H]1O[C@@H](Oc2cc(O)c3c(=O)c(O[C@@H]4O[C@@H](C)[C@H](O)[C@@H](O)[C@H]4O)c(-c4ccc(O)cc4)oc3c2)[C@H](O)[C@H](O)[C@H]1O [KAEMPFERITRIN]
Activity [1]: 24 mmol/L
Activity [2]: 8.2 mmol/L
Activity [3]: 5.5 mmol/L
Activity [4]: 23.5 mmol/L
Activity [5]: 6.2 mmol/L
IC50 [6]: 320 µM
Activity [7]: 6.2 mmol/L
Activity [8]: 22.4 mmol/L
Activity [9]: Active
Activity [10]: 5.4 mmol/L
Activity [11]: 6.7 mmol/L
Activity [12]: 9.5 mmol/L
K [13]: 86 µM
Activity [14]: 5.1 mmol/L
Activity [15]: 8.8 mmol/L
Activity [16]: 24 mmol/L
Activity [17]: 25.3 mmol/L
IC50 [18]: 223 µM
Activity [19]: 5.5 mmol/L
Activity [20]: 24.3 mmol/L
IC50 [21]: 112 µM
Activity [22]: 5 mmol/L
IC50 [23]: 84 µM
IC50 [24]: 85 µM
Activity [25]: 22.4 mmol/L
Activity [26]: 5.9 mmol/L
Activity [27]: 4.5 mmol/L
Activity [28]: 22.2 mmol/L
Activity [29]: 25.2 mmol/L

O=c1c(O)c(-c2ccc(O)c(O)c2)oc2cc(O)cc(O)c12 [QUERCETIN]
IC50 [6]: 125 µM
IC50 [18]: 80 µM
IC50 [21]: 80 µM
IC50 [24]: 7.5 µM

CCCCNC(=O)NS(=O)(=O)c1ccc(C)cc1 [TOLBUTAMIDE]
Activity [2]: 5.9 mmol/L
Activity [11]: 5.2 mmol/L
Activity [12]: 7.8 mmol/L
Activity [15]: 6.3 mmol/L
